Reference: paper PMC5704914 (Biochemistry, 2017)
“Also recorded” adds a separate entry of the source.

Key:
[1] = biological target: apoCaM (Homo sapiens, UniProt P0DP23); assay: Fluorescence polarization, binding of IQ domain-derived peptides to apoCaM; details: FP assay, relative to WT peptide
How it was run: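 Wild-type or mutant α11.2 IQ peptides (AAs 1644-1668), N-terminally fluorescein-labelled, at 1 μM final, were mixed with twofold serial dilutions of untagged purified apoCaM starting from 100 μM. Polarization was read after ≥45 min (ex 485/20, em 528/20) and normalized to fractional binding. Kd came from fitting Y = B*X/(Kd + X); error bars are SD.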

[2] = tested on: CaV1.2; assay: Whole-cell Ba2+ current recording in HEK293T/17 cells; format: cell-based, rat α11.2, rat β2a, rabbit α2δ1; details: for Erev (equilibrium/reversal potential) / Gmax (maximum conductance) / V1/2 (half-activation voltage): Boltzmann IV fit; for Erev (equilibrium/reversal potential) / Gmax (maximum conductance) / V1/2 (half-activation voltage) / current density relative to WT: N=6–7; for V1/2 (half-activation voltage): *** p<0.001 vs WT; for current density relative to WT: at 20 mV, ANOVA, Tukey and Bonferroni; for shift of V1/2 relative to WT: shift towards more depolarized levels
How it was run: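 HEK293T/17 cells on poly-L-lysine coverslips were transfected 1:1:1 with β2a, α2δ1 and HA/CFP-tagged WT or mutant α11.2 (Lipofectamine 2000). Whole-cell Ba2+ currents were taken 48–72 h later from CFP-positive cells, held at −70 mV and stepped from −40 to +80 mV in 10 mV increments, with P/4 leak subtraction. Currents were capacitance-normalized, I–V curves Boltzmann-fitted, and data given as mean ± S.E.M. (ANOVA, Tukey/Bonferroni). Cells came from ≥3 independent transfections.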

[3] = tested on: surface expression of CaV1.2 (α11.2) in HEK293T/17 cells; assay: Cell surface biotinylation of HA-tagged α11.2 in HEK293T/17 cells; format: cell-based, rat; details: NeutrAvidin pull-down, immunoblot, normalized to WT; N=7–13
How it was run: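 HEK293T/17 cells co-transfected 1:1:1 (calcium phosphate) with α2δ1, β2a and WT or mutant CFP-HA-α11.2; medium changed at 7 h, Accutase-detached at 22 h, >95% trypan-blue-negative. 6×10^6 cells surface-labelled with 0.4 mg/mL sulfo-NHS-LC-biotin, 30 min on ice, pH 7.8; glycine-quenched, RIPA-lysed. 250 μg lysate on NeutrAvidin beads, 2 h, 4°C. Immunoblot for HA, loop II/III, GAPDH and α-tubulin; ECL exposures kept linear.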

[4] = tested on: L-type Ca^2+ channels at the surface of hippocampal pyramidal neurons; details: chelating intracellular Ca^2+, ref [27]; cited from earlier work
[5] = tested on: surface expression of CaV1.2 (α11.2) in HEK293T/17 cells; assay: Flow cytometry of surface anti-HA staining of α11.2 in HEK293T/17 cells; format: cell-based, rat; details: N=5–7; for reduction in surface labeling of HA-epitope: relative to WT channel labeling
How it was run: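 HEK293T/17 cells were co-transfected 1:1:1 with α2δ1, β2a and CFP-HA-α11.2 (HA in the domain II S5-H5 extracellular loop) by calcium phosphate, with medium changed at 7 h. At 22 h, Accutase-detached, trypan-blue-counted live cells (6×10^6) were stained on ice for 1 h in the dark ± 2.5 μg/mL Alexa 647 anti-HA, then given 1 μg/mL PI. 50,000 PI-negative singlets were collected; HA-positive percentage of CFP-positive cells was normalized to WT.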

[6] = tested on: L-type channel; details: ref [71], [72]; cited from earlier work

Row | effect of mutation on apoCaM binding [1] | Molecule | Erev (equilibrium/reversal potential) [2] [mV] | Gmax (maximum conductance) [2] | V1/2 (half-activation voltage) [2] | current density relative to WT [2] | surface expression by biotinylation relative to WT [3] | prevalence of L-type Ca2+ channels at the surface [4] | reduction in surface labeling of HA-epitope [5] | shift of V1/2 relative to WT [2] | percentage of anti-HA and CFP co-positive events relative to WT ([5]; PI-negative, CFP-positive cells, normalized to WT) | behavioral effect [6]
1 | did not affect apoCaM binding | F1648A: fluorescein-labeled α11.2 IQ domain peptide (AAs 1644-1668), F1648A mutant | 73.5 ± 1.7 | 0.26 ± 0.02 | 3.0 ± 1.5 mV | did not show a significant reduction | did not exhibit statistically significant differences | – | – | – | – | –
2 | – | O=C(O)CN(CC(=O)O)c1ccccc1OCCOc1ccccc1N(CC(=O)O)CC(=O)O [BAPTA] | – | – | – | – | – | increased the prevalence of L-type Ca^2+ channels at the surface | – | – | – | –
3 | – | Y1649A: fluorescein-labeled α11.2 IQ domain peptide (AAs 1644-1668), Y1649A mutant | 66.5 ± 2.9 | 0.08 ± 0.01 | – | significantly reduced current density | significant decreases in surface expression | – | ~ 35% | quite pronounced and significant | – | –
4 | did not affect apoCaM binding | Q1655A: fluorescein-labeled α11.2 IQ domain peptide (AAs 1644-1668), Q1655A mutant | 67.2 ± 2.7 | 0.25 ± 0.02 | −2.6 ± 1.6 mV | did not show a significant reduction | did not exhibit statistically significant differences | – | – | – | not observed | –
5 | – | COC(=O)C1=C(C)NC(C)=C([N+](=O)[O-])C1c1ccccc1C(F)(F)F (stereo not drawn) [BayK8644] | – | – | – | – | – | – | – | – | – | depressant-like behavior
6 | – | K1647A: fluorescein-labeled α11.2 IQ domain peptide (AAs 1644-1668), K1647A mutant | 69.2 ± 1.3 | 0.09 ± 0.01 | 1.1 ± 1.4 mV | significantly reduced current density | significant decreases in surface expression | – | ~ 35% | did not reach statistical significance | – | –

Row | Molecule | effect of mutation on apoCaM binding [1] | Erev (equilibrium/reversal potential) [2] [mV] | Gmax (maximum conductance) [2] | V1/2 (half-activation voltage) [2] | current density relative to WT [2] | surface expression by biotinylation relative to WT [3] | prevalence of L-type Ca2+ channels at the surface [4] | reduction in surface labeling of HA-epitope [5] | shift of V1/2 relative to WT [2] | percentage of anti-HA and CFP co-positive events relative to WT ([5]; PI-negative, CFP-positive cells, normalized to WT) | behavioral effect [6]
7 | I1654A: fluorescein-labeled α11.2 IQ domain peptide (AAs 1644-1668), I1654A mutant | affected apoCaM binding; also recorded: reduced binding affinity to apoCaM | 75.7 ± 1.7 | 0.15 ± 0.01 | 11.2 ± 1.5*** mV | significantly reduced current density | significant decreases in surface expression | – | ~ 35% | quite pronounced and significant | – | –
